Source: ChEMBL document CHEMBL1156875, “Anti-influenza drug discovery: structure-activity relationship and mechanistic insight into novel angelicin derivatives” (J Med Chem, 2010)

Key:
Influenza A virus = test: Antiviral activity against human influenza A virus A/WSN/33 (H1N1) in MDCK cells assessed as reduction of virus-induced cytopathic effect; assay type: functional, organism-based; details: A/WSN/1933(H1N1)
How it was run: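 MDCK cells (1.1 × 10^5 cells/mL in DMEM + 10% FBS) grown 24-30 h at 37 C to about 90% confluency. Virus (100 TCID50) premixed with serially diluted compound, adsorbed 1 h at 37 C. Overlay of serum-free DMEM with trypsin 2.5 μg/mL and 0.1% DMSO, then 72 h at 37 C. Formaldehyde fixation, crystal violet stain, A570. IC50 = 50% CPE reduction versus virus control. Triplicate, at least two runs.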

[1] = Cytotoxicity against MDCK cells after 72 hrs; assay type: cell-based, Canis lupus familiaris; details: dog
How it was run: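 Uninfected MDCK monolayers (seeded at 1.1 × 10^5 cells/mL, grown 24-30 h to about 90% confluency) exposed to graded compound concentrations for 72 h at 37 C. Read by formaldehyde fixation, 0.1% crystal violet staining and absorbance at 570 nm. CC50 = concentration reducing viability to 50% of control. Triplicate, repeated at least twice.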

Row | Compound | IC50 (Influenza A virus) [µM] | CC50 at 72 h [1] [µM]
1 | Cc1cc(=O)oc2c1ccc1oc(C(=O)c3cccc(O)c3)c(-c3ccccc3)c12 | 0.72 | > 25
2 | CCCc1c(C(=O)c2ccccc2)oc2ccc3c(C)cc(=O)oc3c12 | 0.29 | > 25
3 | Cc1cc(=O)oc2c1ccc1occ(-c3ccccc3)c12 | > 25 | > 25
4 | Cc1cc(=O)oc2c1ccc1oc(C(=O)c3ccccc3)c(-c3ccccc3Br)c12 | 0.73 | > 25
5 | COc1cccc(C(=O)c2oc3ccc4c(C)cc(=O)oc4c3c2-c2cccc(Br)c2)c1 | 0.09 | > 25
6 | Cc1ccc(-c2c(C(=O)c3ccccc3)oc3ccc4c(C)cc(=O)oc4c23)cc1 | 0.82 | > 25
7 | CCCCCCc1c(C(=O)c2ccccc2)oc2ccc3c(C)cc(=O)oc3c12 | 0.65 | > 25
8 | Cc1cc(=O)oc2c1ccc1oc(C(=O)c3ccccc3)c(-c3ccc(Br)cc3)c12 | 0.46 | > 25
9 | O=C(c1ccccc1)c1oc2ccc3ccccc3c2c1-c1ccccc1 | > 25 | > 25
10 | Cc1cc(=O)oc2c1ccc1oc(C(=O)c3ccccc3)c(-c3ccccc3)c12 | 0.14 | > 25
11 | Cc1ccccc1C(=O)c1oc2ccc3c(C)cc(=O)oc3c2c1-c1ccccc1 | 6.62 | > 25
12 | Cc1cc(=O)oc2c1ccc1oc(C(=O)c3ccccc3)c(-c3cccc(Br)c3)c12 | 0.08 | > 25
13 | CCCOc1cccc(C(=O)c2oc3ccc4c(C)cc(=O)oc4c3c2-c2ccccc2)c1 | 0.15 | > 25
14 | CCCc1cc(=O)oc2c1ccc1oc(C(=O)c3ccccc3)c(-c3ccccc3)c12 | 0.47 | > 25
15 | Cc1cc(=O)oc2c1ccc1oc(C(=O)c3cccc(F)c3)c(-c3ccccc3)c12 | 0.29 | > 25
16 | COc1ccc(C(=O)c2oc3ccc4c(C)cc(=O)oc4c3c2-c2ccccc2)cc1 | 1.67 | > 25
17 | Cc1ccc(C(=O)c2oc3ccc4c(C)cc(=O)oc4c3c2-c2ccccc2)cc1 | 0.87 | > 25
18 | Cc1cc(=O)oc2c1ccc1oc(Cc3ccccc3)c(-c3ccccc3)c12 | 0.63 | > 25
19 | COc1cccc(C(=O)c2oc3ccc4c(C)cc(=O)oc4c3c2-c2ccccc2)c1 | 0.11 | > 25

Row | Compound | IC50 (Influenza A virus) [µM] | CC50 at 72 h [1] [µM]
20 | CC(=O)c1oc2ccc3c(C)cc(=O)oc3c2c1-c1ccccc1 | > 25 | > 25
21 | CCCCCOc1cccc(C(=O)c2oc3ccc4c(C)cc(=O)oc4c3c2-c2ccccc2)c1 | 0.14 | > 25
22 | Cc1cc(=O)oc2c1ccc1oc(C(=O)c3ccccc3)c(-c3ccc4ccccc4c3)c12 | 1.91 | > 25
23 | Cc1cc(=O)oc2c1ccc1oc(C(=O)c3ccccc3)c(-c3ccc([N+](=O)[O-])cc3)c12 | 0.76 | > 25
24 | CCc1cc(=O)oc2c1ccc1oc(C(=O)c3ccccc3)c(-c3ccccc3)c12 | 0.24 | > 25
25 | Cc1cc(=O)oc2c1ccc1oc(C(=O)c3ccccc3)c(-c3ccco3)c12 | 0.65 | > 25
26 | Cc1cc(=O)oc2c1ccc1oc(C(O)c3ccccc3)c(-c3ccccc3)c12 (configuration not stated) | 0.32 | > 25
27 | Cc1cc(=O)oc2c1ccc1oc(C(=O)c3ccccc3)c(-c3cccc4ccccc34)c12 | 0.88 | > 25
28 | Cc1cc(=O)oc2c1ccc1oc(C(=O)c3ccccc3)c(-c3cccc([N+](=O)[O-])c3)c12 | 0.25 | > 25
29 | Cc1cc(=O)oc2c1ccc1oc(C(=O)c3cccc(OCCO)c3)c(-c3ccccc3)c12 | 6.09 | > 25
30 | Cc1cc(=O)oc2c1ccc1oc(C(=O)c3ccco3)c(-c3ccccc3)c12 | 0.41 | > 25
31 | Cc1cc(=O)oc2c1ccc1oc(C(=O)c3ccccc3)cc12 | 2.43 | > 25
32 | Cc1cc(=O)oc2c1ccc1oc(C(=O)c3ccc(Cl)cc3)c(-c3ccccc3)c12 | 22.3 | > 25
33 | Cc1cc(=O)oc2c1ccc1oc(C(=O)c3ccccc3)c(-c3cccc(Cl)c3)c12 | 1.41 | > 25
34 | Cc1cc(=O)oc2c1ccc1oc(C(=O)c3cccc(Cl)c3)c(-c3ccccc3)c12 | 0.26 | > 25
35 | COc1ccc(-c2c(C(=O)c3ccccc3)oc3ccc4c(C)cc(=O)oc4c23)cc1 | 10.1 | > 25
36 | COc1ccccc1C(=O)c1oc2ccc3c(C)cc(=O)oc3c2c1-c1ccccc1 | 0.64 | > 25
37 | Cc1cc(=O)oc2c1ccc1oc(C(=O)c3ccccc3)c(-c3cccc(C#N)c3)c12 | 0.53 | > 25
38 | Cc1cccc(-c2c(C(=O)c3ccccc3)oc3ccc4c(C)cc(=O)oc4c23)c1 | 0.1 | > 25

Row | Compound | IC50 (Influenza A virus) [µM] | CC50 at 72 h [1] [µM]
39 | Cc1cc2oc(C(=O)c3ccccc3)c(-c3ccccc3)c2c2oc(=O)ccc12 | 7.76 | > 25
40 | Cc1cc2ccc3oc(C(=O)c4ccccc4)c(-c4ccccc4)c3c2oc1=O | 2.79 | > 25
41 | Cc1cc(=O)oc2c1ccc1oc(C(=O)c3cccc(OCCN(C)C)c3)c(-c3ccccc3)c12 | 5.28 | 17.7
42 | Cc1cc(=O)oc2c1ccc1oc(C(=O)c3ccccn3)c(-c3ccccc3)c12 | 0.61 | 
43 | CCCCCCCCCCc1c(C(=O)c2ccccc2)oc2ccc3c(C)cc(=O)oc3c12 | > 25 | > 25
44 | Cc1cc(=O)oc2c1ccc1oc(C(=O)c3ccccc3)c(-c3cccs3)c12 | 0.15 | > 25
45 | Cc1cc(=O)oc2c1ccc1oc(C(=O)c3ccccc3)c(C)c12 | 4.51 | > 25
46 | Cc1cc(=O)oc2c1ccc1oc(C(=O)c3cccs3)c(-c3cccc(Br)c3)c12 | 0.06 | > 25
47 | CCCCCCCCOc1cccc(C(=O)c2oc3ccc4c(C)cc(=O)oc4c3c2-c2ccccc2)c1 | 7.97 | > 25
48 | Cc1c(C)c2ccc3oc(C(=O)c4ccccc4)c(-c4ccccc4)c3c2oc1=O | 0.29 | > 25
49 | O=C(c1ccccc1)c1oc2ccc3c4c(c(=O)oc3c2c1-c1ccccc1)CCCC4 | > 25 | > 25
50 | Cc1cc(=O)oc2c1ccc1oc(C(=O)c3ccccc3)c(-c3ccc(Cl)cc3)c12 | 3.92 | > 25
51 | C/C=C/C(=O)Oc1cccc2oc(C(=O)c3ccccc3)c(-c3ccccc3)c12 | 20.8 | > 25
52 | Cc1cc(=O)oc2c1ccc1oc(C(=O)c3cccc(OCCCO)c3)c(-c3ccccc3)c12 | 2.65 | > 25
53 | Cc1cc(=O)oc2c1ccc1oc(C(=O)c3cccc([N+](=O)[O-])c3)c(-c3ccccc3)c12 | 1.71 | > 25
54 | Cc1cc(=O)oc2c1ccc1sc(C(=O)c3ccccc3)c(-c3ccccc3)c12 | 0.72 | > 25
55 | O=C(c1ccccc1)c1oc2ccc3ccc(=O)oc3c2c1-c1ccccc1 | 17.6 | > 25
56 | Cc1cccc(C(=O)c2oc3ccc4c(C)cc(=O)oc4c3c2-c2ccccc2)c1 | 0.26 | > 25
57 | Cc1cc(=O)oc2c1ccc1oc(C(=O)c3ccc([N+](=O)[O-])cc3)c(-c3ccccc3)c12 | > 6.25 | 
